From ChEMBL document CHEMBL1138590, “Discovery of novel dihydro-9,10-ethano-anthracene carboxamides as glucocorticoid receptor modulators” (Bioorg Med Chem Lett, 2009)

Experiments:
[1] = target: T1, Progesterone receptor (Homo sapiens, UniProt P06401); test: Displacement of […] from progesterone receptor by fluorescence polarization assay
T1 sequence (P06401 whole entry): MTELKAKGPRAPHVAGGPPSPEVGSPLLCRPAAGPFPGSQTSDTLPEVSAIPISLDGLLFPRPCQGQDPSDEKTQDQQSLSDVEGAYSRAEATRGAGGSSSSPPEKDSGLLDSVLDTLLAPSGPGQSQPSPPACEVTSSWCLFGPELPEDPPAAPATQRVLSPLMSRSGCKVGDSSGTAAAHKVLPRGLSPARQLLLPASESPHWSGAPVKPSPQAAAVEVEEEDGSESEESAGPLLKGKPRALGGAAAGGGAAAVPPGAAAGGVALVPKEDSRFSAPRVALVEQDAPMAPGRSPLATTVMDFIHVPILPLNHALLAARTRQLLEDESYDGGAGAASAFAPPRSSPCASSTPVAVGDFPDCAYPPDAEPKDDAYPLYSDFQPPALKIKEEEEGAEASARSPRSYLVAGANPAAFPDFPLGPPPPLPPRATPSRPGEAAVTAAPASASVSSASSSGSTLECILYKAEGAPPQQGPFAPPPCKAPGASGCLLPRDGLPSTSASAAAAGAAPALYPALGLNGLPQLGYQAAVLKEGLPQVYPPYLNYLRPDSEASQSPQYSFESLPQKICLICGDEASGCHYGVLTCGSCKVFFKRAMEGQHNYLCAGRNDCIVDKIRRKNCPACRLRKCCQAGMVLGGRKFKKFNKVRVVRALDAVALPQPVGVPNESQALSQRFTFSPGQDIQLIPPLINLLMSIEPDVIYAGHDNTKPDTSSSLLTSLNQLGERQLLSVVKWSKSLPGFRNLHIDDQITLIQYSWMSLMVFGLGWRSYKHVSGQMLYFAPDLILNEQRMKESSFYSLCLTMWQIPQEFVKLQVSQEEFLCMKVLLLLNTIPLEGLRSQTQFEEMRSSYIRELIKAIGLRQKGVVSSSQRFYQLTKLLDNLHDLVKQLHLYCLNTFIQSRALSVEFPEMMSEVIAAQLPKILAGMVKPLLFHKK
Procedure, shortened: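 Fluorescence polarization competition binding: the test compound competes with a fluorescently labelled ligand for binding to the full-length receptor or its ligand-binding domain. IC50 is fitted from the polarization signal with a four-parameter logistic equation. Ki is derived by Cheng–Prusoff, Ki = IC50/(1 + ligand concentration/Kd). Values are means of duplicate experiments.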

[2] = target: T2, Androgen receptor (Homo sapiens, UniProt P10275); test: Displacement of fluorescently labeled ligand from androgen receptor by fluorescence polarization assay
T2 sequence (P10275 whole entry): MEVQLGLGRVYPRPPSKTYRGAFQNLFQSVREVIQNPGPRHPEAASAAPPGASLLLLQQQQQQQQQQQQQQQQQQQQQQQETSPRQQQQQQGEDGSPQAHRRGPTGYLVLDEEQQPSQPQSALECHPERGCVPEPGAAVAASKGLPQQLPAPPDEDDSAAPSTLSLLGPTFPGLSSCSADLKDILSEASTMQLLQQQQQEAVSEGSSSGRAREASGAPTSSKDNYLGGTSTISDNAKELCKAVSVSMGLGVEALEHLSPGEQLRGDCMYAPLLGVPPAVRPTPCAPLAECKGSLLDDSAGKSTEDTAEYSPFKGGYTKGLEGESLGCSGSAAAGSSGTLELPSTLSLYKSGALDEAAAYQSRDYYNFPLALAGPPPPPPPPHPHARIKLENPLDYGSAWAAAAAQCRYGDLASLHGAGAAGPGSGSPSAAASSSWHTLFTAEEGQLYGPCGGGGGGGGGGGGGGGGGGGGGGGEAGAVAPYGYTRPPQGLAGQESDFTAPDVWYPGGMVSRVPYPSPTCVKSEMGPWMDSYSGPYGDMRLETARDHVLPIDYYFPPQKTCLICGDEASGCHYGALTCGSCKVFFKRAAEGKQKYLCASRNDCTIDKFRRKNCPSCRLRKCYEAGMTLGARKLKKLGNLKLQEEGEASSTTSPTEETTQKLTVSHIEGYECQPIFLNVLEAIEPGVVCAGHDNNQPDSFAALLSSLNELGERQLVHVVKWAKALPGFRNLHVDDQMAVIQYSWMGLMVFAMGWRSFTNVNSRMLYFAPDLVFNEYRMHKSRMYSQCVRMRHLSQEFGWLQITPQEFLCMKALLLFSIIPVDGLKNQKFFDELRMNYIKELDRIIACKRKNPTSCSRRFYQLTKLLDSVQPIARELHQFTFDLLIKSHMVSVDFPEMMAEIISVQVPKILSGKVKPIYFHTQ

[3] = target: T3, Glucocorticoid receptor (Homo sapiens, UniProt P04150); test: Transrepression activity at GR in IL-1-beta-stimulated human A549 cells assessed as inhibition of NF-kappaB-dependent E-selectin transcription by luciferase reporter gene assay; assay type: cell-based
T3 sequence (P04150 whole entry): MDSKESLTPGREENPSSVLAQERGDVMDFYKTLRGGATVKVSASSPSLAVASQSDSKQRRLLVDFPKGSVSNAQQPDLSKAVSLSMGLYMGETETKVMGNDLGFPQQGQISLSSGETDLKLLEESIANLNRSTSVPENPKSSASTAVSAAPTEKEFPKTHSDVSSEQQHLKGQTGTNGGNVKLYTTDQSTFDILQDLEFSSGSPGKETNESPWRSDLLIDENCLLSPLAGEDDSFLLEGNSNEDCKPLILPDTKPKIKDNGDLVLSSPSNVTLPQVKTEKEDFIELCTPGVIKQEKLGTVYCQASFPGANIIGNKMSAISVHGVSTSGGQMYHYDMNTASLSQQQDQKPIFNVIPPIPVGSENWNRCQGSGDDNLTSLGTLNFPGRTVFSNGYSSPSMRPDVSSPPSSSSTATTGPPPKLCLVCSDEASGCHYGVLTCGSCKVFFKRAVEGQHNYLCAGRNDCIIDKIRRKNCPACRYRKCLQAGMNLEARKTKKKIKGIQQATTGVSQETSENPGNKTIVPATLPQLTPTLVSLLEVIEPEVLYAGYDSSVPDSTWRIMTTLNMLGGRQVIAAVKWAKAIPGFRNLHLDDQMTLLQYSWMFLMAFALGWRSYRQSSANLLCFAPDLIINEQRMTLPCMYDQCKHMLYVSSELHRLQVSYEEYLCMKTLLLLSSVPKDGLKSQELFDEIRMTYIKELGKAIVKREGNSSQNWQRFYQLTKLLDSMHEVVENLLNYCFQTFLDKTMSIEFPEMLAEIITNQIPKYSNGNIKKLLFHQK

[4] = target: T3, Glucocorticoid receptor; test: Agonist activity at GR ligand binding domain expressed in human NP1 cells assessed as glucocorticoid response element transactivation by GAL4 luciferase reporter gene assay; assay type: cell-based

Compound | Ki [1] | Ki [2] | EC50 [3] | EC50 [4]
C[C@@]1(C(=O)Nc2nccs2)CC2c3ccccc3C1c1ccccc12 | 147 nM | 7400 nM | – | –
C[C@@]1(C(=O)Nc2nccs2)CC2(C#N)c3ccccc3C1c1ccccc12 | 34 nM | > 10000 nM | 19.4 nM | > 10000 nM
